pKi: −log10 of the molar value.
What was measured:
[1] = Metabolic stability in Wistar rat brain assessed as remaining parent compound after 60 mins by HPLC analysis; format: ADME, tissue-based; conditions: read-out: Stability
Outline: (§1)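 ¹⁸F-labelled compounds given to naïve Wistar rats (n = 1). Brain extracts were taken at 10, 30 and 60 min post-injection and analysed by HPLC. The read-out is % parent.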

[2] = Metabolic stability in Wistar rat brain assessed as remaining parent compound after 10 mins by HPLC analysis; format: ADME, tissue-based; conditions: read-out: Stability; outline: as §1
[3] = Metabolic stability in Wistar rat brain assessed as remaining parent compound after 30 mins by HPLC analysis; format: ADME, tissue-based; conditions: read-out: Stability; outline: as §1
[4] = target: Translocator protein (Rattus norvegicus, UniProt P16257); test: Displacement of [3H]PK11195 from PBR receptor in Wistar rat heart homogenates; format: tissue-based
Sequence of Translocator protein (P16257 whole entry, looked up): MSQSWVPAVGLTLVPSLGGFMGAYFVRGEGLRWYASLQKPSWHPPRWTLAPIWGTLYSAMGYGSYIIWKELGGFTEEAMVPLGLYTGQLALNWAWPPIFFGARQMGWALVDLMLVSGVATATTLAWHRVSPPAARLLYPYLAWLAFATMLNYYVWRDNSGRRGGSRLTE
Outline: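 Competition binding against [³H]PK11195 in homogenised rat heart tissue.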

[5] = tested on: Striatum; test: Ratio of drug uptake in Wistar rat striatum after 2 mins to Wistar rat striatum after 30 mins; format: ADME, tissue-based; conditions: in vivo
Outline: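 Biodistribution of ¹⁸F-compounds in naïve Wistar rats (n = 3). Regional brain uptake was measured as % id/g at 2 and 30 min post-injection. Ratios were taken between regions, olfactory bulb:striatum at 30 min, and between times, 2:30 min.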

[6] = Octanol-water partition coefficient, log P of the compound by reversed phase liquid chromatography; format: physicochemical
[7] = Ratio of drug uptake in Wistar rat brain to Wistar rat striatum after 30 mins; conditions: in vivo, 0.5 h
[8] = Metabolic stability in Wistar rat plasma after 15 mins by HPLC analysis; format: ADME, cell-free; conditions: read-out: Stability
Outline: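 Radiolabelled compound was incubated in plasma at 37 °C for 15 min. Chiral HPLC analysis then gave the percentage of the active enantiomer that remained.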

Row | SMILES | pKi [4] | Ratio [5] | logP [6] | Ratio [7] | other results
1 | [3H]C([3H])([3H])N(C(=O)c1cc2ccccc2c(-c2ccccc2Cl)n1)C(C)CC (stereo not drawn) |  |  |  |  | remaining at 1 h [1]: 100%; remaining at 10 min [2]: 100%; remaining at 0.5 h [3]: 100%
2 | CCN(CCF)C(=O)c1sc2ccccc2c2nc3ccccc3c1-2 | 6.53 |  |  |  | 
3 | CCN(CC)C(=O)C1Sc2ccccc2-c2c1c1ccccc1n2CCF (racemic) |  | 2.16 | 3.76 | 1.42 | remaining at 10 min [2]: 99%; remaining at 0.5 h [3]: 95%
4 | CCN(CC)C(=O)C1(C)Sc2ccccc2-c2c1c1ccccc1n2CCF (racemic) | 7.88 | 2.75 | 4 | 0.88 | 
5 | CCN(CC)C(=O)C1Sc2ccccc2-c2c1c1cc(OC)ccc1n2CCF (racemic) |  | 1.73 | 3.77 |  | remaining at 1 h [1]: 96%; remaining at 10 min [2]: 98%; remaining at 0.5 h [3]: 97%
6 | CCN(CC)C(=O)CC1c2cc(OC)ccc2-c2c1c1ccccc1n2CCF (racemic) | 6.81 |  |  |  | 
7 | CCN(CC)C(=O)C1c2ccccc2-c2[nH]c3ccccc3c21 (racemic) | 9.10 | 5.8 |  | 1 | 
8 | CCN(CC)C(=O)C1Cc2ccccc2-c2c1c1ccccc1n2CCF (racemic) | 8.95 |  | 3.69 |  | 
9 | CCN(CC)C(=O)C1(C)c2c(n(CCF)c3ccccc23)-c2ccccc2S1(=O)=O (racemic) | 6.39 |  | 3.1 |  | 
10 | CCN(CC)C(=O)C1c2c(n(CCF)c3ccccc23)-c2ccccc2S1(=O)=O (racemic) | 8.06 | 1.75 | 3 | 2.13 | 
11 | CCN(CC)C(=O)C1Sc2cc(N(CCF)C(C)=O)ccc2-c2c1c1ccccc1n2CCF (racemic) | 8.87 |  | 3.13 |  | 
12 | CCN(CC)C(=O)C1Sc2cc(F)ccc2-c2c1c1ccccc1n2CCF (racemic) |  |  | 3.87 |  | 
13 | CCN(CC)C(=O)C1Sc2c(F)cccc2-c2c1c1ccccc1n2CCF (racemic) |  |  | 3.79 |  | 
14 | CCN(CC)C(=O)C1Sc2cccc(OC)c2-c2c1c1ccccc1n2CCF (racemic) | 8.97 | 3 | 3.67 | 1.78 | 
15 | CCN(CC)C(=O)C1Sc2ccccc2-c2[nH]c3ccc(NC(C)=O)cc3c21 (racemic) | 7.23 |  |  |  | 
16 | CCN(CC)C(=O)C1Sc2ccccc2-c2c1c1cc(O)ccc1n2CCF (racemic) | 7.72 | 1.33 | 3.19 | 1 | 
17 | CCN(CC)C(=O)C1Sc2ccccc2-c2c1c1ccc(OC)nc1n2CCF (racemic) | 8.07 | 4.67 | 3.87 | 2.11 | 
18 | CCN(CC)C(=O)C1Sc2ccccc2-c2c1c1cccnc1n2CCF (racemic) | 8.41 |  | 3.12 |  | 
19 | CCN(CC)C(=O)C1Sc2ccccc2-c2c1c1cccc(OC)c1n2CCF (racemic) | 9.03 | 5 | 3.85 | 2 | 
20 | CCN(CC)C(=O)C1Sc2ccccc2-c2c1c1c(OC)cccc1n2CCF (racemic) | 8.96 | 2 |  | 2.42 | 
21 | CCN(CC)C(=O)C1Sc2ccccc2-c2[nH]c3ccccc3c21 (racemic) | 9.12 |  |  |  | 
22 | CCN(CC)C(=O)C1Sc2ccccc2-c2c1c1ccccc1n2Cc1cn(CCF)nn1 (racemic) | 7.20 |  |  |  | 
23 | CCN(CC)C(=O)C1Sc2ccccc2-c2c1c1ccccc1n2CCF (single isomer, unassigned; form 1) | 8.28 |  |  |  | 
24 | CCN(CC)C(=O)C1(C)Sc2ccccc2-c2c1c1ccccc1n2CCF (single isomer, unassigned; form 1) | 7.52 |  |  |  | 
25 | CCN(CC)C(=O)C1Sc2ccccc2-c2c1c1cc(OC)ccc1n2CCF (single isomer, unassigned; form 1) | 8.93 |  |  |  | 
26 | CCN(CC)C(=O)C1Sc2ccccc2-c2c1c1ccccc1n2CCF (single isomer, unassigned; form 2) | 9.66 |  |  |  | remaining at 0.25 h [8]: 83%
27 | CCN(CC)C(=O)C1(C)Sc2ccccc2-c2c1c1ccccc1n2CCF (single isomer, unassigned; form 2) | 7.77 |  |  |  | 
28 | CCN(CC)C(=O)C1Sc2ccccc2-c2c1c1cc(OC)ccc1n2CCF (single isomer, unassigned; form 2) | 9.54 |  |  |  | 

Further compounds by rising pKi [4], results first:

Row | pKi [4] | Ratio [5] | logP [6] | Ratio [7] | SMILES | other results
29 | 9.26 | 0.75 |  | 1.25 | CCN(CC)C(=O)C1Sc2ccc(O)cc2-c2c1c1ccccc1n2CCF (racemic) | 
30 | 9.28 | 2.89 | 3.88 | 2.67 | CCOc1ccc2c(c1)c1c(n2CCF)-c2ccccc2SC1C(=O)N(CC)CC (racemic) | 
31 | 9.28 |  |  |  | CCN(CC)C(=O)C1Sc2ccccc2-c2c1c1ccccc1n2CCCCF (racemic) | 
32 | 9.31 | 1.6 | 3.85 | 1.16 | CCN(CC)C(=O)C1Sc2ccccc2-c2c1c1cc(F)ccc1n2CCF (racemic) | 
33 | 9.33 | 1.53 | 4.23 | 1.35 | CCN(CC)C(=O)C1Sc2ccccc2-c2c1c1cc(Br)ccc1n2CCF (racemic) | 
34 | 9.40 | 4.75 | 3.82 | 3.5 | CCN(CC)C(=O)C1Sc2ccccc2-c2c1c1ccc(OC)cc1n2CCF (racemic) | remaining at 1 h [1]: 98%; remaining at 10 min [2]: 99%; remaining at 0.5 h [3]: 98%
35 | 9.41 |  | 3.15 |  | CCN(CC)C(=O)C1Sc2cc(NC(C)=O)ccc2-c2c1c1ccccc1n2CCF (racemic) | 
36 | 9.41 | 2.11 | 3.84 | 1.37 | CCN(CC)C(=O)C1Sc2ccc(F)cc2-c2c1c1ccccc1n2CCF (racemic) | 
37 | 9.44 |  |  |  | CCN(CC)C(=O)C1Sc2ccccc2-c2c1c1ccccc1n2CCCF (racemic) | 
38 | 9.46 |  |  |  | CCN(CC)C(=O)C1Sc2cc(OCCF)ccc2-c2c1c1ccccc1n2C (racemic) | 
39 | 9.47 | 2 | 3.96 | 1.73 | CCN(CC)C(=O)C1Sc2ccccc2-c2c1c1cc(C)ccc1n2CCF (racemic) | 
40 | 9.48 | 1.11 | 2.7 | 1.44 | CCN(CC)C(=O)C1Sc2cc(O)ccc2-c2c1c1ccccc1n2CCF (racemic) | 
41 | 9.48 | 1.07 | 3.67 | 1.53 | CCN(CC)C(=O)C1Sc2c(OC)cccc2-c2c1c1ccccc1n2CCF (racemic) | 
42 | 9.52 | 1.17 | 3.91 | 1.4 | CCN(CC)C(=O)C1Sc2cc(OC)ccc2-c2c1c1ccccc1n2CCF (racemic) | 
43 | 9.52 | 1.42 | 3.65 | 1.37 | CCN(CC)C(=O)C1Sc2ccc(OC)cc2-c2c1c1ccccc1n2CCF (racemic) | 
44 | 9.59 | 1.29 | 4.03 | 1.46 | CCN(CC)C(=O)C1Sc2ccccc2-c2c1c1cc(OC(F)(F)F)ccc1n2CCF (racemic) | 
45 | 9.64 | 1.29 | 4.17 | 1.57 | CCN(CC)C(=O)C1Sc2ccccc2-c2c1c1cc(Cl)ccc1n2CCF (racemic) | 
46 | 9.72 | 2.23 | 3.6 | 1.93 | CCN(CC)C(=O)C1Sc2ccccc2-c2c1c1cc(C#N)ccc1n2CCF (racemic) | 
